{"source": "ChEMBL document CHEMBL4673384", "about": "“Studying Histone Deacetylase Inhibition and Apoptosis Induction of Psammaplin A Monomers with Modified Thiol Group” (ACS Med Chem Lett, 2021)", "key": {"Histone deacetylase 2": {"target": "Histone deacetylase 2 (Homo sapiens, UniProt Q92769)", "sequence (Q92769 whole entry)": "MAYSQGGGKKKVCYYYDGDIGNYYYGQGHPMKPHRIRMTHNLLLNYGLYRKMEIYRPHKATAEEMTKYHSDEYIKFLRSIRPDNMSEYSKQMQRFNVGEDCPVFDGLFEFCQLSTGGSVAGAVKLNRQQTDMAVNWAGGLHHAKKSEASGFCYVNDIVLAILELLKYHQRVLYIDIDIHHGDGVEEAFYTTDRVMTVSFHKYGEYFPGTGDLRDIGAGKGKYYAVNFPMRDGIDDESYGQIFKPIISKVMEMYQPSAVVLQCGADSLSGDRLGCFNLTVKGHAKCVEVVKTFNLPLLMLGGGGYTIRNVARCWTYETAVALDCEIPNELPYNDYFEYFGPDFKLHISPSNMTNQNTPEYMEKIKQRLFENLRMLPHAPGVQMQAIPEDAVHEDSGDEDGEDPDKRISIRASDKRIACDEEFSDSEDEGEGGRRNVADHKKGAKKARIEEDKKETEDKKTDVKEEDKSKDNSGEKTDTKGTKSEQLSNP", "assay": "Inhibition of HDAC2 in human HL-60 cells assessed as increase in Ac-H3 level at 0.5 to 8 uM incubated for 24 hrs by Western blot analysis", "format": "cell-based", "conditions": "dose 0.5-8 µM", "method_in_brief": "(§1)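 Compound given to HL-60 cells for 24 h at the stated concentrations, then lysed. Acetyl-histone H3 and acetyl-α-tubulin levels were read by Western blot, with total H3, α-tubulin or β-actin as references.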"}, "Histone deacetylase 1": {"target": "Histone deacetylase 1 (Homo sapiens, UniProt Q13547)", "sequence (Q13547 whole entry)": "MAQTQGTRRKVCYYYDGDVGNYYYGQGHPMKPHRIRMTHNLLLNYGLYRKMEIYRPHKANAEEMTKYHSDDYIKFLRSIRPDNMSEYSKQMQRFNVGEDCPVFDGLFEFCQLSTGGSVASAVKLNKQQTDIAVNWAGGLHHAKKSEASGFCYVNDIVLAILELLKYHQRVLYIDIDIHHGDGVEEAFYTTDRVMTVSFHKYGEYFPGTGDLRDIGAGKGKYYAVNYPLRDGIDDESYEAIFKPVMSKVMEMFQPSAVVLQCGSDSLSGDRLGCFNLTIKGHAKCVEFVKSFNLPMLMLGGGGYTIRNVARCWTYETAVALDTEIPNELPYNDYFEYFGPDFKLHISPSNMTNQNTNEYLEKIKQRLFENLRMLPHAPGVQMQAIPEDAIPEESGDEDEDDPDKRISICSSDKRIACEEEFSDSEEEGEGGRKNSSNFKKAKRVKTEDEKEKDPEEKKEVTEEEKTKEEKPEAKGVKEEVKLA", "assay": "Inhibition of HDAC1 in human HL-60 cells assessed as increase in Ac-H3 level at 0.5 to 8 uM incubated for 24 hrs by Western blot analysis", "format": "cell-based", "conditions": "dose 0.5-8 µM", "method_in_brief": "as §1"}, "HL-60 [1]": {"tested_on": "HL-60", "assay": "Induction of apoptosis in human HL-60 cells assessed as cleavage of caspase-9 at 0.5 to 8 uM after 24 hrs Western blot analysis", "format": "functional, cell-based", "conditions": "dose 0.5-8 µM", "method_in_brief": "(§2)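 HL-60 cells were treated for 24 h at the indicated concentrations, then analysed by Western blot. Blots were probed for cleavage of PARP and caspase-3, -8 and -9. Ac-H3, Ac-α-tubulin and β-actin were also detected, with β-actin as the loading reference.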"}, "HL-60 [2]": {"tested_on": "HL-60", "assay": "Induction of apoptosis in human HL-60 cells assessed as cleavage of caspase-8 at 0.5 to 8 uM after 24 hrs Western blot analysis", "format": "functional, cell-based", "conditions": "dose 0.5-8 µM", "method_in_brief": "as §2"}, "HL-60 [3]": {"tested_on": "HL-60", "assay": "Induction of apoptosis in human HL-60 cells assessed as cleavage of caspase-3 at 0.5 to 8 uM after 24 hrs Western blot analysis", "format": "functional, cell-based", "conditions": "dose 0.5-8 µM", "method_in_brief": "as §2"}, "HL-60 [4]": {"tested_on": "HL-60", "assay": "Induction of apoptosis in human HL-60 cells assessed as cleavage of PARP at 0.5 to 8 uM after 24 hrs Western blot analysis", "format": "functional, cell-based", "conditions": "dose 0.5-8 µM", "method_in_brief": "as §2"}, "HL-60 [5]": {"tested_on": "HL-60", "assay": "Induction of apoptosis in human HL60 cells assessed as necrotic cells at 4 uM incubated for 24 hrs by propidium iodide and annexin-V FITC staining based FACS analysis (reference value: 0.5 %)", "format": "functional"}, "HL-60 [6]": {"tested_on": "HL-60", "assay": "Induction of apoptosis in human HL-60 cells assessed as early apoptotic cells at 4 uM incubated for 24 hrs by propidium iodide and annexin-V FITC staining based FACS analysis (reference value: 2.9 %)", "format": "functional"}, "HL-60 [7]": {"tested_on": "HL-60", "assay": "Induction of apoptosis in human HL-60 cells assessed as late apoptotic cells at 2 uM incubated for 24 hrs by propidium iodide and annexin-V FITC staining based FACS analysis (reference value: 4.2 %)", "format": "functional"}, "HL-60 [8]": {"tested_on": "HL-60", "assay": "Induction of apoptosis in human HL-60 cells assessed as early apoptotic cells at 2 uM incubated for 24 hrs by propidium iodide and annexin-V FITC staining based FACS analysis (reference value: 2.9 %)", "format": "functional"}, "HL-60 [9]": {"tested_on": "HL-60", "assay": "Induction of apoptosis in human HL-60 cells assessed as early apoptotic cells at 1 uM incubated for 24 hrs by propidium iodide and annexin-V FITC staining based FACS analysis (reference value: 2.9 %)", "format": "functional"}, "[10]": {"target": "T1, Protein deacetylase HDAC6 (Homo sapiens) (UniProt Q9UBN7)", "T1 sequence (whole entry)": "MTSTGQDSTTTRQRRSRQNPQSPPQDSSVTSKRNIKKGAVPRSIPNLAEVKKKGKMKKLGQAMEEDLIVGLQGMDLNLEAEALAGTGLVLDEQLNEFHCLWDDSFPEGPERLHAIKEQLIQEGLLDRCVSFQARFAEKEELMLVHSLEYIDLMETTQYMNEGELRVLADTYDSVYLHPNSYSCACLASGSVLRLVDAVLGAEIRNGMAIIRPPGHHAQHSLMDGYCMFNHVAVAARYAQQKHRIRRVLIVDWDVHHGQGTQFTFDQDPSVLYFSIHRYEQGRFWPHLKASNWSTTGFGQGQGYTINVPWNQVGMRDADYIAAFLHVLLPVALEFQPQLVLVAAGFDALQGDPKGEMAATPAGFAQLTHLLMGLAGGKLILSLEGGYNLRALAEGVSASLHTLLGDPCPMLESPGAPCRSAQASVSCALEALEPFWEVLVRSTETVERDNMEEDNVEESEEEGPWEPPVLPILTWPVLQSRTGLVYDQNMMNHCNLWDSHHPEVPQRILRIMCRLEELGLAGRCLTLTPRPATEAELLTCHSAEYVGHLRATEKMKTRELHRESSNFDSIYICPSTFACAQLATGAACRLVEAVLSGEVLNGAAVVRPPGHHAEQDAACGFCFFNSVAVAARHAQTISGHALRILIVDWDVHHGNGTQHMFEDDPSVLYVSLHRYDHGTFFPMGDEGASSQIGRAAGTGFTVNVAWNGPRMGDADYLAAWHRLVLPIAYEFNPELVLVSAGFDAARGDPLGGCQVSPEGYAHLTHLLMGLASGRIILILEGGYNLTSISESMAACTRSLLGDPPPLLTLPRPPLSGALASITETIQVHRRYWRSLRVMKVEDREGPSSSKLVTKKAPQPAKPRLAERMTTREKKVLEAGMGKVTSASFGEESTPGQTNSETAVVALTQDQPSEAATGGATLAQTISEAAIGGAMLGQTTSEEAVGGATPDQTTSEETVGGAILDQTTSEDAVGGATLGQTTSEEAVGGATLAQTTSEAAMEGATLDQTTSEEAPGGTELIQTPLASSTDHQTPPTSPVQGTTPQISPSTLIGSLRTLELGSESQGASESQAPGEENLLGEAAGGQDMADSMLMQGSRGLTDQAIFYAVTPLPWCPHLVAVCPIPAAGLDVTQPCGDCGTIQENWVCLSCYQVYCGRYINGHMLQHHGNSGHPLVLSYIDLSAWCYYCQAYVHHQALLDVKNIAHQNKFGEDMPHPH", "assay": "Inhibition of HDAC6 in human HL-60 cells assessed as increase in acetylated alpha tubulin level at 0.5 to 8 uM after 24 hrs by Western blot analysis", "format": "cell-based", "conditions": "dose 0.5-8 µM", "method_in_brief": "as §1"}, "[11]": {"assay": "Antitumor activity against mouse LL/2 cells inoculated in C57BL/6J mouse assessed as tumor growth inhibition at 100 mg/kg, ip administered for 12 days", "format": "functional, Lewis lung carcinoma", "parameters": "scale not given: the % may be the effect or the level left", "conditions": "time 12 day"}, "HL-60 [12]": {"tested_on": "HL-60", "assay": "Induction of apoptosis in human HL-60 cells assessed as viable cells at 8 uM incubated for 24 hrs by propidium iodide and annexin-V FITC staining based FACS analysis (reference value: 92.05 %)", "format": "functional", "conditions": "read-out: Activity"}, "[13]": {"target": "Histone deacetylase 3 (Homo sapiens) (UniProt O15379)", "sequence (O15379 whole entry)": "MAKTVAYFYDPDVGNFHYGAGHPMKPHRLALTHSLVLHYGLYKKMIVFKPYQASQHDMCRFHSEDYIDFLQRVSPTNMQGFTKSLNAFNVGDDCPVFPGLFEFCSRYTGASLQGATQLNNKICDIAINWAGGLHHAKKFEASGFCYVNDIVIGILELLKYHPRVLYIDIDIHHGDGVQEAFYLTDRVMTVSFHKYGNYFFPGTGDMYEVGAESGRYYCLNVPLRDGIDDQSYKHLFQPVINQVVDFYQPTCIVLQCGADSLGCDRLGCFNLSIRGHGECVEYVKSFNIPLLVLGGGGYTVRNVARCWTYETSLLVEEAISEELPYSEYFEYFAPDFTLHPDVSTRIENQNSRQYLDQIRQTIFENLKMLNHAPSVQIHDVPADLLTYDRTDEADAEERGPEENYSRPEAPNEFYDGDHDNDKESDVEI", "assay": "Inhibition of HDAC3 in human HL-60 cells assessed as increase in Ac-H3 level at 0.5 to 2 uM incubated for 24 hrs by Western blot analysis", "format": "cell-based", "conditions": "dose 0.5-2 µM", "method_in_brief": "as §1"}, "[14]": {"target": "T1, Protein deacetylase HDAC6 (Homo sapiens)", "assay": "Inhibition of HDAC6 in human HL-60 cells assessed as increase in acetylated alpha tubulin level at 0.5 uM after 24 hrs by Western blot analysis", "format": "cell-based", "method_in_brief": "as §1"}, "HL-60 [15]": {"tested_on": "HL-60", "assay": "Induction of apoptosis in human HL-60 cells assessed as cleavage of PARP at 0.5 to 2 uM after 24 hrs Western blot analysis", "format": "functional, cell-based", "conditions": "dose 0.5-2 µM", "method_in_brief": "as §2"}, "HL-60 [16]": {"tested_on": "HL-60", "assay": "Induction of apoptosis in human HL-60 cells assessed as late apoptotic cells at 1 uM incubated for 24 hrs by propidium iodide and annexin-V FITC staining based FACS analysis (reference value: 4.8 %)", "format": "functional"}, "HL-60 [17]": {"tested_on": "HL-60", "assay": "Induction of apoptosis in human HL-60 cells assessed as necrotic cells at 0.5 uM incubated for 24 hrs by propidium iodide and annexin-V FITC staining based FACS analysis (reference value: 0.3 %)", "format": "functional"}}, "note": "Activity calls are given as the source filed them. The calls are words filed in the database; no cut-off is given here.", "data": [{"molecule": "O=C(NCCSSCCNC(=O)/C(Cc1ccc(O)c(Br)c1)=N/O)/C(Cc1ccc(O)c(Br)c1)=N/O", "note": "[PSAMMAPLIN A]", "values": [{"measurement": "inhibition", "setting": "Histone deacetylase 2", "value": "Active"}, {"measurement": "inhibition", "setting": "Histone deacetylase 1", "value": "Active"}, {"measurement": "Activity", "setting": "HL-60 [1]", "value": "Active"}, {"measurement": "Activity", "setting": "HL-60 [2]", "value": "Active"}, {"measurement": "Activity", "setting": "HL-60 [3]", "value": "Active"}, {"measurement": "Activity", "setting": "HL-60 [4]", "value": "Active"}, {"measurement": "Activity", "setting": "HL-60 [5]", "value": 3.7, "unit": "%"}, {"measurement": "Activity", "setting": "HL-60 [6]", "value": 3.4, "unit": "%"}, {"measurement": "Activity", "setting": "HL-60 [7]", "value": 24.9, "unit": "%"}, {"measurement": "Activity", "setting": "HL-60 [8]", "value": 4.1, "unit": "%"}, {"measurement": "Activity", "setting": "HL-60 [9]", "value": 2.6, "unit": "%"}, {"measurement": "inhibition", "setting": "[10]", "value": "inactive"}]}, {"molecule": "O=C(NCCS)/C(Cc1ccc(O)c(Br)c1)=N/O", "values": [{"measurement": "Activity", "setting": "[11]", "value": 62, "unit": "%"}, {"measurement": "inhibition", "setting": "Histone deacetylase 2", "value": "Active"}, {"measurement": "inhibition", "setting": "Histone deacetylase 1", "value": "Active"}, {"measurement": "Activity", "setting": "HL-60 [1]", "value": "Active"}, {"measurement": "Activity", "setting": "HL-60 [2]", "value": "Active"}, {"measurement": "Activity", "setting": "HL-60 [3]", "value": "Active"}, {"measurement": "Activity", "setting": "HL-60 [4]", "value": "Active"}, {"measurement": "viability at 8 µM", "setting": "HL-60 [12]", "value": 68.3, "unit": "%"}, {"measurement": "Activity", "setting": "HL-60 [5]", "value": 0.3, "unit": "%"}, {"measurement": "Activity", "setting": "HL-60 [6]", "value": 1.6, "unit": "%"}, {"measurement": "Activity", "setting": "HL-60 [7]", "value": 3.7, "unit": "%"}, {"measurement": "Activity", "setting": "HL-60 [8]", "value": 2.4, "unit": "%"}, {"measurement": "inhibition", "setting": "[10]", "value": "inactive"}]}, {"molecule": "O=C(CCNC(=O)/C(Cc1ccc(O)c(Br)c1)=N/O)NO", "values": [{"measurement": "inhibition", "setting": "[13]", "value": "Active"}, {"measurement": "inhibition", "setting": "[14]", "value": "Active"}, {"measurement": "Activity", "setting": "HL-60 [15]", "value": "Active"}, {"measurement": "Activity", "setting": "HL-60 [16]", "value": 12.6, "unit": "%"}, {"measurement": "Activity", "setting": "HL-60 [17]", "value": 0.2, "unit": "%"}]}]}
